Data published in ChEMBL document CHEMBL2163203, “Conformationally-locked N-glycosides with selective β-glucosidase inhibitory activity: identification of a new non-iminosugar-type pharmacological chaperone for Gaucher disease” (J Med Chem, 2012).
Active and inactive are the calls of the source. The calls are words filed in the database; no cut-off is given here.

Tests used:
Canavalia ensiformis = experiment: Inhibition of jack bean alpha-mannosidase at 2 mM after 10 to 30 mins by spectrophotometric analysis
Procedure, shortened: (§1)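 Enzyme added to substrate with or without inhibitor in phosphate buffer (phosphate–citrate for α-/β-mannosidase and amyloglucosidase) at each enzyme's optimal pH; 10–30 min at 37 °C (55 °C amyloglucosidase), aiming at 10–20% conversion. Stopped with 1 M Na₂CO₃, A405; trehalase stopped by heating, GLC-Trinder added, A492. Ki from Lineweaver–Burk and double-reciprocal analysis, substrate near Km.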

Helix pomatia = experiment: Inhibition of Helix pomatia beta-mannosidase at 2 mM after 10 to 30 mins by spectrophotometric analysis; procedure, shortened: as §1
[1] = target: Beta-galactosidase (Escherichia coli) (UniProt Q8VNN2); experiment: Inhibition of Escherichia coli beta galactosidase at 2 mM after 10 to 30 mins by spectrophotometric analysis; procedure, shortened: as §1
Sequence of Beta-galactosidase (Escherichia coli) (Q8VNN2 whole entry, looked up): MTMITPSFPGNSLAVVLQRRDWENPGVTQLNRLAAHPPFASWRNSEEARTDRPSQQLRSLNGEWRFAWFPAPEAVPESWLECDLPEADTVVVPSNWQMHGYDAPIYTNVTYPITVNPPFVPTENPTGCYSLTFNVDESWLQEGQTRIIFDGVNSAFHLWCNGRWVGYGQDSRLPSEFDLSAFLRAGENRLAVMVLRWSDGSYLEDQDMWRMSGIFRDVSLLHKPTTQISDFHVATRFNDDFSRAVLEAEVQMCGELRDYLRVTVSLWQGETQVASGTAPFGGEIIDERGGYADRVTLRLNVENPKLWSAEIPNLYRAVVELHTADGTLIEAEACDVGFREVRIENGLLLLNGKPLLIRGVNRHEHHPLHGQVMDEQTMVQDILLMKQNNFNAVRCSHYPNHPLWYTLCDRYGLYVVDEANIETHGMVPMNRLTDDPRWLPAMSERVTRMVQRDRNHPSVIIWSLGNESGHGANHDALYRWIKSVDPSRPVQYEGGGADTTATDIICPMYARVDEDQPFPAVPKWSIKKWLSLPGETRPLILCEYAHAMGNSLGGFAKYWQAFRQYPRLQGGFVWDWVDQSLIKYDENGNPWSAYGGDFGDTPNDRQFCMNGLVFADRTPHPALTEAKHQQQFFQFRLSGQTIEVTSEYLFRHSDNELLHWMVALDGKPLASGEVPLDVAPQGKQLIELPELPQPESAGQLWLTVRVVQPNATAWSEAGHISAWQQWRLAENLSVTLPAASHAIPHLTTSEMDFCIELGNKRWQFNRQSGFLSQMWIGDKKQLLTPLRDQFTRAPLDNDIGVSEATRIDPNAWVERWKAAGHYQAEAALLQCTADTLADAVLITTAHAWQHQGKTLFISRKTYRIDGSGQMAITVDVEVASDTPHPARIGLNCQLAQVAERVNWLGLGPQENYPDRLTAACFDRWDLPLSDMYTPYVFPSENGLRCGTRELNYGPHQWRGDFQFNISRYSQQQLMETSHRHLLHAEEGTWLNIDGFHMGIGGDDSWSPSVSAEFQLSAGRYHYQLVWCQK

[2] = Competitive inhibition of bovine beta-glucosidase isolated from liver after 10 to 30 mins by Lineweaver-Burk plot analysis; parameters: species or system Bos taurus; procedure, shortened: as §1
[3] = target: Alpha-galactosidase (Coffea arabica) (UniProt Q42656); experiment: Inhibition of green coffee alpha galactosidase at 2 mM after 10 to 30 mins by spectrophotometric analysis; procedure, shortened: as §1
Sequence of Alpha-galactosidase (Coffea arabica) (Q42656 16-378 limits assumed): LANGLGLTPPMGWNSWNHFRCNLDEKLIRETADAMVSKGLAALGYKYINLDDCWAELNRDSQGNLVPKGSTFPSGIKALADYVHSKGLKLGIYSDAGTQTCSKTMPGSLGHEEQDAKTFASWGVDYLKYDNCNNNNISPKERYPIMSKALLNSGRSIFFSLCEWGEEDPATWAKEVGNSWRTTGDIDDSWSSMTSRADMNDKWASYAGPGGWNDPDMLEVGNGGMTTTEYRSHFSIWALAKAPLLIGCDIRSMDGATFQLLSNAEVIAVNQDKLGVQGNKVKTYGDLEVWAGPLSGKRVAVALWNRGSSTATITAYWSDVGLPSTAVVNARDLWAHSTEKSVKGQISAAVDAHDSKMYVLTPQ

Penicillium decumbens = experiment: Inhibition of Penicillium decumbens naringinase at 2 mM after 10 to 30 mins by spectrophotometric analysis; procedure, shortened: as §1
Saccharomyces cerevisiae [4] = experiment: Inhibition of yeast isomaltase at 2 mM after 10 to 30 mins by spectrophotometric analysis; procedure, shortened: as §1
[5] = target: T1, Lysosomal acid glucosylceramidase (Homo sapiens) (UniProt P04062); experiment: Inhibition of human beta-glucocerebrosidase at 100 uM relative to control; conditions: values are per cent of control
T1 sequence (whole entry): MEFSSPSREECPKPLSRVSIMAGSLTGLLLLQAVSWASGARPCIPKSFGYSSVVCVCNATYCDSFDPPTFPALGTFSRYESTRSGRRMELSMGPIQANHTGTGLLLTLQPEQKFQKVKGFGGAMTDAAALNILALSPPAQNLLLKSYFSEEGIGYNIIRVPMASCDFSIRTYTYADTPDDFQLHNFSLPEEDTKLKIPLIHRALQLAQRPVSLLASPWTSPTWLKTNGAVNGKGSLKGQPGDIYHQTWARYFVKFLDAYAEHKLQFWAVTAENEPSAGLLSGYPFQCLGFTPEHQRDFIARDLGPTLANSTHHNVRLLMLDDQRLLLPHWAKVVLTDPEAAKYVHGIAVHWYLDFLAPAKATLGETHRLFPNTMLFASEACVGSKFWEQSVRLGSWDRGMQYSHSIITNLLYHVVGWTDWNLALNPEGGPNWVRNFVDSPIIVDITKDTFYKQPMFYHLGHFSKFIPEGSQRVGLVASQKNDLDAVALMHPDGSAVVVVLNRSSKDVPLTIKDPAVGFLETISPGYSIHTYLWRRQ

Aspergillus niger = experiment: Inhibition of Aspergillus niger amyloglucosidase at 2 mM after 10 to 30 mins by spectrophotometric analysis; procedure, shortened: as §1
Prunus dulcis = experiment: Inhibition of almond beta-glucosidase at 2 mM after 10 to 30 mins by spectrophotometric analysis; procedure, shortened: as §1
[6] = target: T2, Uncharacterized protein (Sus scrofa) (UniProt I3LIR5); experiment: Inhibition of pig trehalase isolated from kidney using alpha,alpha'-trehalose as substrate at 2 mM after 10 to 30 mins by spectrophotometric analysis; procedure, shortened: as §1
T2 sequence (whole entry): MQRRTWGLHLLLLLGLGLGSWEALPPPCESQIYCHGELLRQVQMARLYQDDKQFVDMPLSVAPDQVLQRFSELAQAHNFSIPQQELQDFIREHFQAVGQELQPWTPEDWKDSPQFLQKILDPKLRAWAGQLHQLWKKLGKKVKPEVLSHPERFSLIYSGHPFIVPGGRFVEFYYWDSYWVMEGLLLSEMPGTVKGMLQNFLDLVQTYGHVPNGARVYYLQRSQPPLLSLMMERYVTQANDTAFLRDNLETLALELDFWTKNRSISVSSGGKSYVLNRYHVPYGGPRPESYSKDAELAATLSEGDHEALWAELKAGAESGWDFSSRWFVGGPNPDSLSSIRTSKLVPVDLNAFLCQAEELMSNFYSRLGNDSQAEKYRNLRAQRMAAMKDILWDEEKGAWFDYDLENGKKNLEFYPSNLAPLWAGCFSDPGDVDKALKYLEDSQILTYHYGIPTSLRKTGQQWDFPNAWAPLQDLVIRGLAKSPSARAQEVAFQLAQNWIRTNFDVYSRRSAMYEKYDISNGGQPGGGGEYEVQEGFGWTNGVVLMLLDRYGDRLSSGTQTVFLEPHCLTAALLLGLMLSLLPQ

Saccharomyces cerevisiae [7] = experiment: Inhibition of yeast alpha-glucosidase using at 2 mM after 10 to 30 mins by spectrophotometric analysis; procedure, shortened: as §1

| SMILES | inhibition (Canavalia ensiformis) | inhibition (Helix pomatia) | inhibition [1] | Ki [2] [µM] | inhibition [3] | inhibition (Penicillium decumbens) | inhibition (Saccharomyces cerevisiae [4]) | residual activity [5] [%] | inhibition (Aspergillus niger) | inhibition (Prunus dulcis) | inhibition [6] | inhibition (Saccharomyces cerevisiae [7]) |
| --- | --- | --- | --- | --- | --- | --- | --- | --- | --- | --- | --- | --- |
| OC[C@H]1O[C@@H]2N=C(SCc3ccccc3)O[C@@H]2[C@@H](O)[C@@H]1O | inactive | inactive | inactive | 210 | inactive | inactive | inactive | 88 | inactive | inactive | inactive | inactive |
| CCCCCCCSC1=N[C@H]2O[C@H](CO)[C@@H](O)[C@H](O)[C@H]2O1 | inactive | inactive | inactive | 310 | inactive | inactive | inactive | 91 | inactive | inactive | inactive | inactive |
| CCCCCCCCCCCCSC1=N[C@H]2O[C@H](CO)[C@@H](O)[C@H](O)[C@H]2O1 | inactive | inactive | inactive | 73 | inactive | inactive | inactive | 87 | inactive | inactive | inactive | inactive |
| C=CCSC1=N[C@H]2O[C@H](CO)[C@@H](O)[C@H](O)[C@H]2O1 | inactive | inactive | inactive | 220 | inactive | inactive | inactive | 97 | inactive | inactive | inactive | inactive |

Continued by falling Ki [2], values first:

| inhibition (Canavalia ensiformis) | inhibition (Helix pomatia) | inhibition [1] | Ki [2] [µM] | inhibition [3] | inhibition (Penicillium decumbens) | inhibition (Saccharomyces cerevisiae [4]) | residual activity [5] [%] | inhibition (Aspergillus niger) | inhibition (Prunus dulcis) | inhibition [6] | inhibition (Saccharomyces cerevisiae [7]) | SMILES |
| --- | --- | --- | --- | --- | --- | --- | --- | --- | --- | --- | --- | --- |
| inactive | inactive | inactive | 580 | inactive | inactive | inactive | 92 | inactive | inactive | inactive | inactive | CCCCSC1=N[C@H]2O[C@H](CO)[C@@H](O)[C@H](O)[C@H]2O1 |
| inactive | inactive | inactive | 280 | inactive | inactive | inactive | 91 | inactive | inactive | inactive | inactive | CCCCCCCCSC1=N[C@H]2O[C@H](CO)[C@@H](O)[C@H](O)[C@H]2O1 |
| inactive | inactive | inactive | 230 | inactive | inactive | inactive | 91 | inactive | inactive | inactive | inactive | O=C(NCCCCCCSC1=N[C@H]2O[C@H](CO)[C@@H](O)[C@H](O)[C@H]2O1)C12CC3CC(CC(C3)C1)C2 |
| inactive | inactive | inactive | 52 | inactive | inactive | inactive | 86 | inactive | inactive | inactive | inactive | CCCCCCCCCCCCCCCCSC1=N[C@H]2O[C@H](CO)[C@@H](O)[C@H](O)[C@H]2O1 |
